Test results from the EternaBench riboswitch data.

System: MS2 coat protein
Test: apparent Kd, MS2 coat protein; higher = weaker binding; RNA-MaP array; FMN 200 µM where present
How it was run: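 Stalled E. coli RNA polymerase produced the designs on Illumina sequencing-chip clusters. SNAP-549-labelled MS2 coat protein was added from 0.7 or 1.5 nM, doubling to 3 µM, without and then with constant ligand, in 100 mM Tris-HCl pH 7.5, 80 mM KCl, 4 mM MgCl2, BSA, DTT, yeast tRNA and Tween-20. The apparent Kd is the median of filtered per-cluster fits of green signal normalised to red-channel RNA signal and control-cluster median Fmax.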

[1] = designed as: ON switch for flavin mononucleotide, no ligand
[2] = ligand present: flavin mononucleotide, designed as: ON switch for flavin mononucleotide
[3] = designed as: OFF switch for flavin mononucleotide, no ligand
[4] = ligand present: flavin mononucleotide, designed as: OFF switch for flavin mononucleotide

Sequence	apparent Kd [1]	apparent Kd [2]	apparent Kd [3]	apparent Kd [4]
CCGUAGAUGGGACAGGAUAUGACUGUCGUCACAUGAGGAUCACCCAUGUCCCGGCAAUGCCACCGUUAGAAGGGUCCCGUCUCGG	14.4 nM	15 nM		
UGUACCGUUGGAACGCGUCGAGUACAUGAGGAUCACCCAUGUCAGGAUAUGUGGCGGAAGGUAGCACAGAAGGGACAUAGAAAA			30.1 nM	86.7 nM
UGUCGGAGCCGAGGAUAUUACAUGAGGAUCACCCAUGUAUGAACCAAUAGCUGGAAACAGCAAUGUAAGAAGGCUGCUCCGACA			5.08 nM	15.7 nM
UCCACUGCUGAGAAGGGAUACGUCUGGCUCGCAUCAGGAUAUCGAUACAGUGCAGCAUGAGGACAUGAGGAUCACCCAUGUGUG	104 nM	68.8 nM		
UGAAAGCUAGGAUAUACAUGAGGAUCACCCAUGUACCGGCUUGGCCCUGGUCCAAAGUGUAGAAGGAGCACGCC			28.2 nM	50.3 nM
CUUGGGUGGCUGGAGGAUAUUCGAGUGGUAACAUGAGGAUCACCCAUGUGUCGCGCGGUACACGAGGAGAAGGCUGGCGGCCGGC	146 nM	54.6 nM		
CAAUUUUGGAGUUCGUAUCGAUACAUGAGGAUCACCCAUGUAAAGGAUAUGAUCUAGUUUUUAGAUCAGAAGGUUACAUAGGCG			54.9 nM	25.8 nM
UGUCGGAGCAGAGGAUAUUACAUGAGGAUCACCCAUGUAUGAACCAAUAGCUGGAAACAGCAAUGUAAGAAGGCUGCUUCGACA			12.4 nM	145 nM
CUCGAGCCAAGGCUCGCGAGUACACAGGAUAUGGAAAGUCACAUGAGGAUCACCCAUGUCCAAAACCAGAAGGGUGAGACUAAG	425 nM	85.7 nM		
GCACUUAAAAUUGAACCGUUUCGAACAUGAGGAUCACCCAUGUAGGAUAUGCUAAUAGUAUUGAAGCAGAAGGACAAUAAGUGC			6.17 nM	5.99 nM
AUAAUUUUAUAUAUCAUAUAAAUCAGAAGGCAUAACAUGAGGAUCACCCAUGUAUAUUAUUGUUAUGAGGAUAUGAUUUCGUUA			9.12 nM	42.5 nM
UUAUAAAGUGUGAGGAUAUGCUGGUCCUUAGAUCAGCAGAAGGCACAUGAGGAUCACCCAUGUAAUAUAUUUUU			38.4 nM	185 nM
CGAGCCGGCACUGAGGAUAUUCAUAUUUAAACAUGAGGAUCACCCAUGUAGGCCAGAAGGCCUUGGGAGAAGGCAGGUCGGCUCC	379 nM	27.2 nM		
UUAUCUCAUGAGAAGGACAUGAGGAUCACCCAUGUAGGAUAUCAUGGGUCAGAGGAAUUGAAUCUAAUGAUUCAAUUACUCUUC	60.5 nM	10.4 nM		
AGAUAACAUGUAGGAUAUCGAGGCCUGAGGCCUCGAGAAGGACAUGAGGAUCACCCAUGUAGUUGUACCAUGGAAUCACGCACU			340 nM	645 nM
CUGCCUUAUGUAGGAUAUGCAUAGCAUUGCUAUGCAGAAGGACAUGAGGAUCACCCAUGUAUGUUAUCAAUACAUAUCUGGCAG			17.5 nM	54.5 nM
CGUGUACGAGGAUAUAGAUUGAAUGACAUGAGGAUCACCCAUGUGAUCGAUCUAUUUGAUUUAGAAGGUGUACAUG			14 nM	16.9 nM
UGGUACUAGGGAGGAUAUGGGAAGAUACAUGAGGAUCACCCAUGUUUAAGAAUGACGAGAGGCAACUAGAAGGCCCUAGUACCU	328 nM	25.9 nM		
GCAGUAAAUAAAUGCACAUGAGGAUCACCCAUGUGGGAGGCACAGGAUAUCGCAUCAUAGCGGUGCGAGAAGGGUGAUAAUCUC	346 nM	72.3 nM		
UUUAGUAUCUAGGAUAUCUAGUACAUAGUAUCUAGAGAAGGAGAUACAUGAGGAUCACCCAUGUUCUGUGAUCU			210 nM	36.4 nM
GGUGCGUAUGUGAGGAUAUGCUGGUCCUUGGCUCAGCAGAAGGCACAUGAGGAUCACCCAUGUGGUGUCGUACC			333 nM	21.8 nM
UGUCUUUGCACAGGAUAUCAUACAUGAGGAUCACCCAUGUCUAUAAAACAAUGAGAAGGGUGCGUGAUGUGGGCUGCUAUAGCG	24.7 nM	8.3 nM		
GCAUUUAAUACAGGAUAUGUAAGUAUACAUUAGAUUGGUAUAGUCACAACAACAGAAGGGUAGAACAUGAGGAUCACCCAUGUA	97.3 nM	62.9 nM		
GAUCCACAUGAGGAUCACCCAUGUCAGGAUAUGAUACUAUGUACUUCGGUACAUAGUAUCAGAAGGGACAGAUC			168 nM	108 nM

Sequence	apparent Kd [1]	apparent Kd [2]	apparent Kd [3]	apparent Kd [4]
CAUGUCCUCACAGGAUAUGCAAUGUAUUUCAUUGCAGAAGGGUGAACACAUGAGGAUCACCCAUGUGGACAUGAUAUAUUUAAU	521 nM	69.5 nM		
GGUUGGCGAGGAUAUACAUGAGGAUCACCCAUGUGGUCCUGUGGCUGAUCUUGCCUAUGUAGAAGGCGCAAAUC			35.7 nM	280 nM
CAGUACUGAGGAUAUACAUGAGGAUCACCCAUGUGCUUUAGCUAGGAUACUAGCACUAGUAGAAGGCAGUACUG			13.9 nM	23.6 nM
CGCGAACAUGAGGAUCACCCAUGUGGGUGGAACGUAGGAUAUACGUAGGUCUUUAAUACAGUAGAAGGACGUUCGC	264 nM	118 nM		
GAAUAACAUGAGGAUCACCCAUGUGAUUCGCAUGUAGGAUAUGGGCACGCGCCCGCGUGUCCAGAAGGACAGGCUA	154 nM	130 nM		
UGUCGGAGCGGAGGAUAUUACAUGAGGAUCACCCAUGUAUGAACCAAUAGCUGGAAACAGCAAUGUAAGAAGGCUGCUCCGACA			9.67 nM	131 nM
GGAUAGGACAGAGGAUAUACGUGCUAGAGCUACUAGCAAAAUUUCCUCACAUGAGGAUCACCCAUGUAGAAGGCUGUCCUAUCG			15.6 nM	463 nM
CUUAUGUAAGGAUAUCAGUAGUAAAAAAAUAAAAUUACUACUGAGAAGGUACAUGAGGAUCACCCAUGUAUCAA			27.6 nM	30.4 nM
AAGGAUCGAGGAUAUACAUAGAUACAGAUACAUGUAGACCUACAUGAGGAUCACCCAUGUAGAAGGCGAUCCUA			22.4 nM	54.7 nM
GUUUACGCAUGAGGAUAUGCUCGCAUUUCAAGAGCAGAAGGUAUGUCUUUAGACAUGAGGAUCACCCAUGUAUUUAUCAUUGAA	166 nM	28.4 nM		
UCUGCCGCCGUGAGGAUAUGCCCAAAUAAAAGCGGGCAGAAGGCACAUGAGGAUCACCCAUGUCCUGCGGUUUU			22.1 nM	93.6 nM
UGGUCAUGAUCAGGAUAUUAACAUGGGCUACAUUAAGAAGGGAUAGUGAGAUACGAACUGAACGACAUGAGGAUCACCCAUGUU	40.4 nM	30.4 nM		
GGAUGACAAAGUCAUCCAAUACGAACAUGAGGAUCACCCAUGUAGGAUAUGCUACAUGAGGAUCACCAGAAGGACAUGUGCCUU			123 nM	135 nM
AUUGUAUAGGAAGGAUAUAGAAUAUUAUUUUAACAUGAGGAUCACCCAUGUAACCUUAUGUGUAGCUAGAAGGUCCGUUUAUUA			110 nM	162 nM
UGAUAGGACAGAGGAUAUACCGAUAGGAUCUACUAUCGAAGAAUCCUUACAUGAGGAUCACCCAUGUAGAAGGCUGUCCUAUCU			20.4 nM	29.6 nM
GCAGCUAAUAUUAUACAUGAGGAUCACCCAUGUUACAUGAGUAAGGAUAUUGAUGAUUAUAUAAACAAGAAGGUACGAAGCUGC	14.9 nM	7.85 nM		
AAAGAGACAGGAUAUACAUGGGUGAUAAAAAUCAUGUAAAAACAUGAGGAUCACCCAUGUAGAAGGGUCUCAAA			26.9 nM	22.8 nM
UUGUACAUAGGAUAUAGUUGUUUGUACAUGAGGAUCACCCAUGUUAUGUAUCUUUUGCUUCUAGAAGGAUGUUCUU			38.7 nM	27.7 nM
AGGAUGUUAGGAUAUCGGAUAUGCUGGAGGAGGUGGAUUUACGAGAAGGAACAUGAGGAUCACCCAUGUUGGAG			22.5 nM	25.1 nM
UAUAAAAUAGGAUGACAUGAGGAUCACCCAUGUUGCGCGAGGAGAAGGCCCAUUCGGCAACUAUGGGAGGAUAUCCAUCGCCUG	66.5 nM	24.1 nM		
UCAUUAUAAAUCCAUCAUAACUACAUGAGGAUCACCCAUGUGCAGGAUAUCGAUUAUUUUACUAACGAGAAGGGCAUUUACAGA			51.1 nM	181 nM
AAUAUGUUGCAGAAGGUUAUAUUUUUUUAGUACCUCAUUACAUGAGGAUCACCCAUGUAAAUGAUGAAGGAUAUGCAAUAUAUU			19.3 nM	16.4 nM
CUAUUGUGAGGAUAUCAGGUGUGCUAGCGUACUGGUACAUCUGAGAAGGCACAUGAGGAUCACCCAUGUUUCUU			19.3 nM	56.2 nM
GCGUGGUUCUAGAAGGUGCUAGCGAUAAGCUAGCAAGGAUAUAGACAUGAGGAUCACCCAUGUCUAAGAGAAAUAGACACACGC			4.56 nM	5.09 nM
